Test results taken from paper PMC9183947 (Molecular imaging and biology, 2021).
“Also recorded” adds a separate entry of the source. Starred links: 1 amine or outer side, 2 acyl side, 3 side chain; linkers in the order of their positions; H or OH if unused. Non-standard residues stand in square brackets, D forms with d. Residues, ends and D or L forms follow the SMILES beside them. Groups on a side chain read outwards from the residue. *: point of attachment. Acryloyl(3-(3-pyridyl),E) = O=C(/C=C/c1cccnc1)*; X2 = O=C(CN1CCCN2CCN(CCCN(CP(=O)(O)O)CC2)CC1)*; X1 = O=C(Cc1ccc(N[*:1])cc1)[*:2]; Aad = N[C@@H](CCCC(=O)O)C(=O)O; NH(2-Me-phenyl) = Cc1ccccc1N*; PEG4 = NCCOCCOCCOCCOCCC(=O)O; Ac6c = NC1(C(=O)O)CCCCC1; CO = O=C([*:1])[*:2]

How the values were obtained:
[1] = test system: BPR cells (VLA-4−); test: [64Cu]-LLP2A internalization assay, BPR cells; assay type: cell-based, mouse; details: 15 min - 4 h at 37°C
In short: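 Cells (1 x 10^5/well, seeded 24 h) were held in DMEM/1% BSA/1 mM Mn2+. Blocked wells first had 10 μg unlabelled PEG4 peptide for 15 min at 37°C. Each well then received 0.44 MBq radiotracer (3.43 MBq/nmol) at 37°C for 15 min, 2 h or 4 h. Surface activity was stripped with 20 mM sodium acetate pH 4.0 (10 min). Lysates were γ-counted, corrected for background, block and decay, and normalised to protein; n=3.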

[2] = test system: B16F10 melanoma cells (VLA-4+); details: previously reported; cited from earlier work
[3] = test system: s.c. BPR and BPRα tumors; test: PET/CT imaging of BPR and BPRα tumor models; assay type: in vivo, C57BL/6 mice
In short: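 Mice bore s.c. flank tumours (5 x 10^5 cells plus Matrigel; n=9 per line, 3m/6f) and received 7.4 MBq radiotracer i.v. (57.2 MBq/nmol). Under 2% isoflurane, static 10-min PET/CT scans were taken at 4 and 24 h and reconstructed by OSEM-3D. ROIs were drawn on CT. SUV = activity concentration x body weight/injected dose. Tumour-to-muscle SUV ratios were derived.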

[4] = test system: BPR cells (VLA-4−); test: Saturation binding of [64Cu]-LLP2A to BPR cells; set-up: species or system mouse
[5] = Biodistribution in BPR tumor-bearing mice; assay type: in vivo, C57BL/6 mice; details: both, C57BL/6, mouse, iv, 7.4 MBq, total radioactivity
In short: (§1)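 Male and female C57BL/6 mice (4–6 weeks old) carried s.c. right-flank tumours from 5 x 10^5 cells in an equal volume of Matrigel. They received 7.4 MBq radiotracer (57.2 MBq/nmol) via lateral tail vein and were euthanised right after 24 h imaging (n=6; 3m/3f). Tissues and tumour were weighed and γ-counted. %IA/g was decay-corrected against an injected-dose standard.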

[6] = Biodistribution in BPRα tumor-bearing mice; assay type: in vivo, C57BL/6 mice; details: both, C57BL/6, mouse, iv, 7.4 MBq, total radioactivity
In short: as §1

[7] = previously demonstrated, cited from earlier work
[8] = target: VLA-4 (integrin α4β1) on BPRα cells (Mus musculus, UniProt P09055+Q00651); test: Saturation binding of [64Cu]-LLP2A to BPRα cells; details: normalized to cellular protein, triplicate
Sequence of VLA-4 (integrin α4β1) on BPRα cells (Q00651 41-1039): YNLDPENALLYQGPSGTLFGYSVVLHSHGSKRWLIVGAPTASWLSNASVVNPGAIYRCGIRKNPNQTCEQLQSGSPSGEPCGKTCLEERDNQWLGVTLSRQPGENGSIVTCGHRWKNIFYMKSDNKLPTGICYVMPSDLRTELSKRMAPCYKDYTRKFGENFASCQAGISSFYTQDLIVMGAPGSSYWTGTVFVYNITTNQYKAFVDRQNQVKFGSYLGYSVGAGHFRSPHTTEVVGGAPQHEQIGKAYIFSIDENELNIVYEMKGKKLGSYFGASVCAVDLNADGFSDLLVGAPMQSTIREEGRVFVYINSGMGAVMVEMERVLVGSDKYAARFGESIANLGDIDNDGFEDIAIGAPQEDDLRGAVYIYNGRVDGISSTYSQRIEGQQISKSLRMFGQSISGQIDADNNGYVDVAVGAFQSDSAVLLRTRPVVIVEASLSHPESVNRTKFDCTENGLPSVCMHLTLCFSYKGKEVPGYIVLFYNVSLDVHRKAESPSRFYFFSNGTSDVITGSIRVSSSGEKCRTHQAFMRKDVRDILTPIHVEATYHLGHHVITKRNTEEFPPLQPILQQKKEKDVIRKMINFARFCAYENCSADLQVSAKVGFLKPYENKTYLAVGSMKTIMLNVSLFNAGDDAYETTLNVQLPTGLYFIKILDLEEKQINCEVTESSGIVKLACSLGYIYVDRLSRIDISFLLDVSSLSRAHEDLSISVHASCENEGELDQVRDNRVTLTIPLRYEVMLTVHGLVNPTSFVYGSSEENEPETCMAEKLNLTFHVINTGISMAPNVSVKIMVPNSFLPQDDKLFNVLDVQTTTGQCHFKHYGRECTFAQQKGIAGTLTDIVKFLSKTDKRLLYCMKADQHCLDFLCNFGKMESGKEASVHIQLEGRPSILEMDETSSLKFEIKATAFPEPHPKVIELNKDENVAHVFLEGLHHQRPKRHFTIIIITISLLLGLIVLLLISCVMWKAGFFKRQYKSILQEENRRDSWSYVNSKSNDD
Sequence of VLA-4 (integrin α4β1) on BPRα cells (P09055 21-798): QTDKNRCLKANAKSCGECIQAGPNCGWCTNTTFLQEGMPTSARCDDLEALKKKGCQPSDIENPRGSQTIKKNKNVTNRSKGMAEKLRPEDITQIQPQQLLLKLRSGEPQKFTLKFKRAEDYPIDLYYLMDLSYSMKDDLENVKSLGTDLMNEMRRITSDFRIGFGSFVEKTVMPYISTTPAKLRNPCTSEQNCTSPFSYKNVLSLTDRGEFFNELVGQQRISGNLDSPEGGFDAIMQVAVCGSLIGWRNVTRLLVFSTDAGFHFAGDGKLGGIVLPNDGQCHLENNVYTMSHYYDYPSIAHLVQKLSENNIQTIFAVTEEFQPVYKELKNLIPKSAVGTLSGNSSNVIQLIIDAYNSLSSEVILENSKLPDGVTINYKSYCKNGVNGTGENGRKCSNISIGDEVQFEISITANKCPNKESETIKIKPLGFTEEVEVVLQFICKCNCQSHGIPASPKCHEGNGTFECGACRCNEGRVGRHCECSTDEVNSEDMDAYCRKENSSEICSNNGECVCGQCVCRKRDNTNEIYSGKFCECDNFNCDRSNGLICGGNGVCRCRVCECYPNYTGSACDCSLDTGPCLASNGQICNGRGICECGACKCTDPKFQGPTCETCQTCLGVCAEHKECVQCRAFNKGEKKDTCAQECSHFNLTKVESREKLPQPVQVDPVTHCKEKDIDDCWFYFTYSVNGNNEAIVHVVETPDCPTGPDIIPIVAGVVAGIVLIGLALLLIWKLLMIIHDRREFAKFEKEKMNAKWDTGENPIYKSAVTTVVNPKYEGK

Cc1ccccc1NC(=O)Nc1ccc(CC(=O)N[C@@H](CCCCNC(=O)/C=C/c2cccnc2)C(=O)N[C@@H](CCCC(=O)O)C(=O)NC2(C(=O)N[C@@H](CCCCNC(=O)CCOCCOCCOCCOCCNC(=O)CN3CCCN4CCN(CCCN(CP(=O)(O)O)CC4)CC3)C(N)=O)CCCCC2)cc1 [[^64Cu]-LLP2A, [^64Cu]-CB-TE1A1P-PEG4-LLP2A, metal not drawn] ({NH(2-Me-phenyl)-CO}-[X1]K(Acryloyl(3-(3-pyridyl),E))[Aad][Ac6c]K([PEG4-X2])-NH2; N-terminus and C-terminus assumed)
internalization [1]: undetectable
Bmax [2]: 300 ± 4.5 fmol/mg
tumor uptake in BPRα relative to BPR (PET/CT) ([3]; 4h post-injection, 7.4 MBq i.v., n=9 each, p=0.0021): significant increase
tumor-to-muscle ratio of BPRα vs. BPR (PET/CT SUV) ([3]; 4h post-injection, n=9, p=0.0005): significantly greater
BPRα tumor uptake (PET/CT) ([3]; 24h post-injection, n=9): remained detectable
binding to BPR cells (saturation binding) ([4]; 1-100 nM tracer, on ice 2 h, blocked with LLP2A-PEG4): indeterminate binding; also recorded: no saturation occurs
Bmax ([4]; model fit poor, R^2=0.0002): not interpretable
tissue uptake at 24 h ([5]; spleen): 8.1 ± 4.4 %ID/g
tissue uptake at 24 h ([5]; thymus): 3.5 ± 0.9 %ID/g
tissue uptake at 24 h ([5]; tumor): 1.7 ± 0.2 %ID/g
tissue uptake at 24 h ([6]; bone marrow): 1.6 ± 0.5 %ID/g
tissue uptake at 24 h ([6]; spleen): 6 ± 1.9 %ID/g
tissue uptake at 24 h ([6]; thymus): 4.2 ± 4 %ID/g
tissue uptake at 24 h ([6]; tumor): 2.8 ± 0.2 %ID/g
stability in human serum ([7]; human serum): stability in human serum
binding of the conjugate to plasma proteins [7]: negligible
Bmax [8]: 145 ± 8.8 fmol/mg
